Measurements reported in ChEMBL document CHEMBL1135816, “6-Aryl-1,4-dihydro-benzo[d][1,3]oxazin- 2-ones: a novel class of potent, selective, and orally active nonsteroidal progesterone receptor antagonists” (J Med Chem, 2002).

Columns and labels:
Progesterone receptor [1] = target: T1, Progesterone receptor (Homo sapiens, UniProt P06401); experiment: Agonist activity against progesterone receptor (PR) in an alkaline phosphatase assay in the T47D human breast carcinoma cell line; format: functional, cell-based
T1 sequence (P06401 whole entry): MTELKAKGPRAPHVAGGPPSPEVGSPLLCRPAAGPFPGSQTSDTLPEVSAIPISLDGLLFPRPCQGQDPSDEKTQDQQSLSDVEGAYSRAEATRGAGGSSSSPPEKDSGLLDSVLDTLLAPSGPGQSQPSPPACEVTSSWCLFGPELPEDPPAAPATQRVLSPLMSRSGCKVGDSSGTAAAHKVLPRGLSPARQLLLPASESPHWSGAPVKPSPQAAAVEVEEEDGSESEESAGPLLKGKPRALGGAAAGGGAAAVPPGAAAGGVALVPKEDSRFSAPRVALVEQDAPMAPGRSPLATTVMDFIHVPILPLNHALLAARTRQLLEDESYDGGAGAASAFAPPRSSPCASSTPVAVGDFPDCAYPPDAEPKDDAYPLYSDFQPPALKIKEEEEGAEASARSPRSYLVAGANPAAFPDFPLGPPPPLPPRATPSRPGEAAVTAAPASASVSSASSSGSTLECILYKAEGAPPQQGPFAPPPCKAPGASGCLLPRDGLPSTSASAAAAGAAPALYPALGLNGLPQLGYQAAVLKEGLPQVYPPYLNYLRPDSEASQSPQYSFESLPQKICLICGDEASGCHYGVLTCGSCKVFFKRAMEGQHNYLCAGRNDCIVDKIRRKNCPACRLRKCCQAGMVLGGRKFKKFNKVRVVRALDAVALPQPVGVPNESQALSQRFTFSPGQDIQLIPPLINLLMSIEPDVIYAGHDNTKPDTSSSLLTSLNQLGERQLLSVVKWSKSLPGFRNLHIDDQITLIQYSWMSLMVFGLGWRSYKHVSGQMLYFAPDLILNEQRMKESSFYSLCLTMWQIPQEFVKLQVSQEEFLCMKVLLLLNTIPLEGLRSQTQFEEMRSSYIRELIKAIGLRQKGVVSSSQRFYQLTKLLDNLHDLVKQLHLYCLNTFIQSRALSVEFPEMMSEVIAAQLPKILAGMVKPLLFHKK
Outline: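 T47D human breast carcinoma cells scored for PR agonism via alkaline phosphatase read-out; EC50 taken as the mean of at least duplicate determinations.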

Glucocorticoid receptor = target: T2, Glucocorticoid receptor (Homo sapiens, UniProt P04150); experiment: Antagonist activity against the Glucocorticoid Receptor (GR); format: functional
T2 sequence (P04150 whole entry): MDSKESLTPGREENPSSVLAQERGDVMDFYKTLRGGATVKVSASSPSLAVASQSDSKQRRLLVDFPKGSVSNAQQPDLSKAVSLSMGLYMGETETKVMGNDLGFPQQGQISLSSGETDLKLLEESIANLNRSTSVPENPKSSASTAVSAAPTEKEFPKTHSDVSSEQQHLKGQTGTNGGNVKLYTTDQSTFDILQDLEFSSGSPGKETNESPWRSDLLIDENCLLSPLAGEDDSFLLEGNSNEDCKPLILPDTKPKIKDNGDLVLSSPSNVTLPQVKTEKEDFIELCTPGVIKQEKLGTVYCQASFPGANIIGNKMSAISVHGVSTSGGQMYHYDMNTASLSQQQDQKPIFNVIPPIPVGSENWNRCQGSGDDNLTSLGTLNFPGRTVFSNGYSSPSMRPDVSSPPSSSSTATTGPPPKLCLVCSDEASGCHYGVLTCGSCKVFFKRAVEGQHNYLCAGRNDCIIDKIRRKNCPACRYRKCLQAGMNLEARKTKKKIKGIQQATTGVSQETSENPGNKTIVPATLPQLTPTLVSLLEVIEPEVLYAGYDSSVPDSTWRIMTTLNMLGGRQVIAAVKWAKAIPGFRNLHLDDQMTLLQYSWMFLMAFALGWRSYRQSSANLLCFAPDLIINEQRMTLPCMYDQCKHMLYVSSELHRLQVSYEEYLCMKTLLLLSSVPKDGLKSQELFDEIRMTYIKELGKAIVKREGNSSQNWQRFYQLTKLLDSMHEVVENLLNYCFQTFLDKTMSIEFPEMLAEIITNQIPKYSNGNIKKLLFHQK

Estrogen receptor = Estrogen receptor (Homo sapiens, UniProt Q92731+P03372); experiment: Antagonist activity against the Estrogen Receptor (ER); format: functional
[2] = target: T3, Mineralocorticoid receptor (Homo sapiens, UniProt P08235); experiment: Antagonist activity against the Mineralocorticoid Receptor (MR); format: functional
T3 sequence (P08235 whole entry): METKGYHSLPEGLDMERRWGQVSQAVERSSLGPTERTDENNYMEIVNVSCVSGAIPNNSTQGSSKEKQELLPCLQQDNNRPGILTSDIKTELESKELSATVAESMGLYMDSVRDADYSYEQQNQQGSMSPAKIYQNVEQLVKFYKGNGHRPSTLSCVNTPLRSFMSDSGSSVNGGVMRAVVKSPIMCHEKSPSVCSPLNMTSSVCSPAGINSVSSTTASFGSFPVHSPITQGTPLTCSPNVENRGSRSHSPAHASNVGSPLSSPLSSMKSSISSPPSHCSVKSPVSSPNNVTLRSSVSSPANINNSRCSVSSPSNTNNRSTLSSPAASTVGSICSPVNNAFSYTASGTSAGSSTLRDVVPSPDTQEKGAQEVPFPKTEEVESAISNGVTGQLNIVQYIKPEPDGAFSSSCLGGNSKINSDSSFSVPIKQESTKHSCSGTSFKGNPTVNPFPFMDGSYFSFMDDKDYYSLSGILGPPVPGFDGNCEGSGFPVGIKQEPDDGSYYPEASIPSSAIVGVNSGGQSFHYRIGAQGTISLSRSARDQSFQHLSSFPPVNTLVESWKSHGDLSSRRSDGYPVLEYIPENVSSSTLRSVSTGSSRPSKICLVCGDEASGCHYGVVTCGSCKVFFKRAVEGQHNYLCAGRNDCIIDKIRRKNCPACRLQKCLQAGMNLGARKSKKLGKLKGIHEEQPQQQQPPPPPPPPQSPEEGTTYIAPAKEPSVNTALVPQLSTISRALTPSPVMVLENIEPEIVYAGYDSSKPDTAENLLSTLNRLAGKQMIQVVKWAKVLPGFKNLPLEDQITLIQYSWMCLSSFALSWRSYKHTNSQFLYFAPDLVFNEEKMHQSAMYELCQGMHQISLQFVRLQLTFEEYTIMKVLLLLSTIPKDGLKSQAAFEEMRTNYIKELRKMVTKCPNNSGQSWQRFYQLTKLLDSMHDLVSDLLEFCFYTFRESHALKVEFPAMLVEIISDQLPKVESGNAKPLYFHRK

Progesterone receptor [3] = target: T1, Progesterone receptor; experiment: Antagonist activity against progesterone receptor (PR) in an alkaline phosphatase assay in the T47D human breast carcinoma cell line; format: functional, cell-based

Row | Compound | EC50 (Progesterone receptor [1]) [nM] | IC50 (Glucocorticoid receptor) [nM] | IC50 (Estrogen receptor) [nM] | IC50 [2] [nM] | IC50 (Progesterone receptor [3]) [nM]
1 | CC1(C)OC(=O)Nc2ccc(-c3cc(F)cc(C#N)c3)cc21 | 90 | 1760 | > 10000 | 2370 | 
2 | CC1(C)OC(=O)Nc2ccc(-c3csc(C#N)c3)cc21 | 61.1 | 1860 |  | 1390 | 
3 | CC1(C)OC(=O)Nc2ccc(-c3coc(C#N)c3)cc21 |  | > 10000 |  | > 10000 | 8
4 | CC1(C)OC(=O)Nc2ccc(-c3ccc(F)c(Cl)c3)cc21 |  | 2580 | > 10000 | 2490 | 23
